Data reported in ChEMBL document CHEMBL1833805, “Histone deacetylase inhibitors from Burkholderia thailandensis” (2011).
The source made the active and inactive calls.

Experiments:
Format in all cases: functional, organism-based
LOX IMVI = test: Antitumor activity against human LOXIMVI cells implanted intraperitoneally in mouse assessed as inhibition of tumor cell growth at 1.6 to 2.4 mg/kg, ip administered on day 1 to 4 measured on day 5 by hollow fiber assay
In short: (§1)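 Human tumour cell lines from a standard 12-line panel encapsulated in polyvinylidene fluoride hollow fibres (500,000 Da exclusion), implanted intraperitoneally or subcutaneously in mice; drug given IP at 2.4 and 1.6 mg/kg/dose on days 1–4; fibres retrieved and viable cell mass determined day 5; T/C versus vehicle-only injected controls.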

MDA-MB-435 = test: Antitumor activity against human MDA-MB-435 cells implanted intraperitoneally in mouse assessed as inhibition of tumor cell growth at 1.6 to 2.4 mg/kg, ip administered on day 1 to 4 measured on day 5 by hollow fiber assay; in short: as §1
SW-620 = test: Antitumor activity against human SW620 cells implanted intraperitoneally in mouse assessed as inhibition of tumor cell growth at 1.6 to 2.4 mg/kg, ip administered on day 1 to 4 measured on day 5 by hollow fiber assay; in short: as §1
Homo sapiens = test: Antitumor activity against human OVRAC3 cells implanted intraperitoneally in mouse assessed as inhibition of tumor cell growth at 1.6 to 2.4 mg/kg, ip administered on day 1 to 4 measured on day 5 by hollow fiber assay; in short: as §1
COLO 205 = test: Antitumor activity against human COLO205 cells implanted intraperitoneally in mouse assessed as inhibition of tumor cell growth at 1.6 to 2.4 mg/kg, ip administered on day 1 to 4 measured on day 5 by hollow fiber assay; in short: as §1
NCI-H522 = test: Antitumor activity against human NCI-H522 cells implanted intraperitoneally in mouse assessed as inhibition of tumor cell growth at 1.6 to 2.4 mg/kg, ip administered on day 1 to 4 measured on day 5 by hollow fiber assay; in short: as §1
SF-295 = test: Antitumor activity against human SF295 cells implanted intraperitoneally in mouse assessed as inhibition of tumor cell growth at 1.6 to 2.4 mg/kg, ip administered on day 1 to 4 measured on day 5 by hollow fiber assay; in short: as §1
MDA-MB-231 = test: Antitumor activity against human MDA-MB-231 cells implanted intraperitoneally in mouse assessed as inhibition of tumor cell growth at 1.6 to 2.4 mg/kg, ip administered on day 1 to 4 measured on day 5 by hollow fiber assay; in short: as §1
UACC-62 = test: Antitumor activity against human UACC62 cells implanted intraperitoneally in mouse assessed as inhibition of tumor cell growth at 1.6 to 2.4 mg/kg, ip administered on day 1 to 4 measured on day 5 by hollow fiber assay; in short: as §1
OVCAR-5 = test: Antitumor activity against human OVCAR5 cells implanted intraperitoneally in mouse assessed as inhibition of tumor cell growth at 1.6 to 2.4 mg/kg, ip administered on day 1 to 4 measured on day 5 by hollow fiber assay; in short: as §1
NCI-H23 = test: Antitumor activity against human NCI-H23 cells implanted intraperitoneally in mouse assessed as inhibition of tumor cell growth at 1.6 to 2.4 mg/kg, ip administered on day 1 to 4 measured on day 5 by hollow fiber assay; in short: as §1
U-251 = test: Antitumor activity against human U251 cells implanted intraperitoneally in mouse assessed as inhibition of tumor cell growth at 1.6 to 2.4 mg/kg, ip administered on day 1 to 4 measured on day 5 by hollow fiber assay; in short: as §1

Measured: TGI

C/C=C1\NC(=O)[C@H]2CSSCC/C=C/[C@H](CC(=O)N[C@H](C(C)C)C(=O)N2)OC(=O)[C@H](C(C)C)NC1=O
active: all assays above
